Data from ChEMBL document CHEMBL3872233, “Topical Treatment of Leishmania tropica Infection Using (-)-α-Bisabolol Ointment in a Hamster Model: Effectiveness and Safety Assessment” (J Nat Prod, 2016).
Activity calls are given as the source filed them. The rule behind the calls is not given here.

Assays:
Leishmania tropica [1] = test: (§1) Antileishmanial activity against Leishmania tropica MHOM/MA/1988/LEM1314 promastigotes infected in Syrian hamster assessed as reduction in parasite load in foodpad skin at 200 mg administered once daily through oral gavage for 3 weeks starting at week 7 post infection measured 1 week post last dose by qPCR analysis relative to control; format: functional; design: scale not given: the % may be the effect or the level left
How it was run: (§2)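 Hamsters were infected in the footpad and treated daily for 21 days from week 7 post-infection, n = 10/group, and sacrificed 1 week after the last dose. Footpad skin, liver and spleen DNA was assayed by L. tropica-specific TaqMan qPCR (chromosome 29 target), in triplicate with 50 ng DNA per 25 μL reaction. Load was interpolated from Ct on a calibration curve of promastigote DNA, relative to base-ointment controls.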

Leishmania tropica [2] = test: as §1, with “lesion thickness” for “parasite load in foodpad skin”, “1 %” for “200 mg”, “tropically on footpad” for “through oral gavage”, “dose” for “dose by qPCR analysis”; format: functional; design: scale not given: the % may be the effect or the level left
How it was run: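 L. tropica stationary-phase promastigotes (3 × 10^7 in 50 μL PBS) injected into the left hind footpad. Treatment began at week 7 (+75% footpad thickness) and ran daily for 21 days, n = 10/group. Routes were 50 mg ointment on the lesion (cetyl alcohol/lanolin/petrolatum base), gavage in olive oil, or intralesional meglumine antimoniate 2 mg SbV/kg. Lesion thickness was measured weekly against base-only ointment; sacrifice was 1 week after the last dose.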

Leishmania tropica [3] = test: as §1, with “1 %” for “200 mg”, “tropically on footpad” for “through oral gavage”; format: functional; design: scale not given: the % may be the effect or the level left; how it was run: as §2
Leishmania tropica [4] = test: as §1, with “2.5 %” for “200 mg”, “tropically on footpad” for “through oral gavage”; format: functional; design: scale not given: the % may be the effect or the level left; how it was run: as §2
Leishmania tropica [5] = test: as §1, with “5 %” for “200 mg”, “tropically on footpad” for “through oral gavage”; format: functional; design: scale not given: the % may be the effect or the level left; how it was run: as §2
Syrian golden hamster [6] = test: Toxicity in Syrian hamster assessed as mean serum ALT levels at 500 mg/kg administered through oral gavage for 28 days (reference value: 82.2 +/- 4.8 U/L); format: organism-based, Mesocricetus auratus; conditions: in vivo, 672 h
Syrian golden hamster [7] = test: Toxicity in Syrian hamster infected with Leishmania tropica MHOM/MA/1988/LEM1314 promastigotes assessed as mean serum ALT levels at 1 % administered tropically on footpad for 3 weeks starting at week 7 post infection measured 1 week post last dose (reference value: 81.6 +/- 4.9 U/L); format: organism-based, Mesocricetus auratus; conditions: in vivo, topical_or_ocular, 168 h
Syrian golden hamster [8] = test: Toxicity in Syrian hamster infected with Leishmania tropica MHOM/MA/1988/LEM1314 promastigotes assessed as mean serum ALT levels at 5 % administered tropically on footpad for 3 weeks starting at week 7 post infection measured 1 week post last dose (reference value: 81.6 +/- 4.9 U/L); format: organism-based, Mesocricetus auratus; conditions: in vivo, topical_or_ocular, 168 h
Syrian golden hamster [9] = test: Toxicity in Syrian hamster assessed as mean serum creatinine levels at 5 % administered tropically on footpad for 28 days (reference value: 0.21 +/- 0.2 mg/dl); format: organism-based, Mesocricetus auratus; conditions: in vivo, topical_or_ocular, 672 h
Syrian golden hamster [10] = test: Toxicity in Syrian hamster infected with Leishmania tropica MHOM/MA/1988/LEM1314 promastigotes assessed as mean serum creatinine levels at 5 % administered tropically on footpad for 3 weeks starting at week 7 post infection measured 1 week post last dose (reference value: 0.19 mg/dl); format: organism-based, Mesocricetus auratus; conditions: in vivo, topical_or_ocular, 168 h
Syrian golden hamster [11] = test: Toxicity in Syrian hamster assessed as mean serum ALP levels at 500 mg/kg administered through oral gavage for 28 days (reference value: 14.4 +/- 2 U/L); format: organism-based, Mesocricetus auratus; conditions: in vivo, 672 h
Syrian golden hamster [12] = test: Toxicity in Syrian hamster infected with Leishmania tropica MHOM/MA/1988/LEM1314 promastigotes assessed as mean serum ALP levels at 2.5 % administered tropically on footpad for 3 weeks starting at week 7 post infection measured 1 week post last dose (reference value: 14.4 +/- 0.9 U/L); format: organism-based, Mesocricetus auratus; conditions: in vivo, topical_or_ocular, 168 h
Syrian golden hamster [13] = test: Toxicity in Syrian hamster assessed as urea levels at 5 % administered tropically on footpad for 28 days (reference value: 33.2 +/- 2.8 mg/dl); format: organism-based, Mesocricetus auratus; conditions: in vivo, topical_or_ocular, 672 h
Syrian golden hamster [14] = test: Toxicity in Syrian hamster assessed as spleen weight at 500 mg/kg administered through oral gavage for 28 days (reference value: 179.4 +/- 19.8 mg); format: organism-based, Mesocricetus auratus; conditions: in vivo, 672 h
Syrian golden hamster [15] = test: Toxicity in Syrian hamster infected with Leishmania tropica MHOM/MA/1988/LEM1314 promastigotes assessed as spleen weight at 200 mg/kg administered through oral gavage for 3 weeks starting at week 7 post infection measured 1 week post last dose (reference value: 178.8 +/- 1.2 mg); format: organism-based, Mesocricetus auratus; conditions: in vivo, 168 h
Syrian golden hamster [16] = test: Toxicity in Syrian hamster assessed as liver weight at 500 mg/kg administered through oral gavage for 28 days (reference value: 4.1 +/- 0.7 g); format: organism-based, Mesocricetus auratus; conditions: in vivo, 672 h
Syrian golden hamster [17] = test: Toxicity in Syrian hamster infected with Leishmania tropica MHOM/MA/1988/LEM1314 promastigotes assessed as stress at 200 mg/kg administered through oral gavage for 3 weeks starting at week 7 post infection measured during compound dosing or measured 1 week post last dose; format: organism-based, Mesocricetus auratus; conditions: in vivo, 168 h
How it was run: (§3)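 Infected hamsters (footpad, 3 × 10^7 promastigotes) were gavaged daily for 21 days from week 7 post-infection at 200 mg/kg in olive oil, n=10.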

Syrian golden hamster [18] = test: Toxicity in Syrian hamster infected with Leishmania tropica MHOM/MA/1988/LEM1314 promastigotes assessed as pain at 200 mg/kg administered through oral gavage for 3 weeks starting at week 7 post infection measured during compound dosing or measured 1 week post last dose; format: organism-based, Mesocricetus auratus; conditions: in vivo, 168 h; how it was run: as §3
Syrian golden hamster [19] = test: Toxicity in Syrian hamster infected with Leishmania tropica MHOM/MA/1988/LEM1314 promastigotes assessed as footpad edema at 200 mg/kg administered through oral gavage for 3 weeks starting at week 7 post infection measured during compound dosing or measured 1 week post last dose; format: organism-based, Mesocricetus auratus; conditions: in vivo, 168 h
How it was run: (§4)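 Infected hamsters were treated daily for 21 days from week 7 post-infection (ointment 1–5%, 200 mg/kg gavage, or intralesional meglumine antimoniate 2 mg SbV/kg). Clinical signs and body weight were monitored during treatment and a 7-day follow-up. After sacrifice, liver and spleen were weighed and serum ALP, ALT, creatinine, urea and AST were measured with kits, compared with untreated infected animals.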

Syrian golden hamster [20] = test: Toxicity in Syrian hamster infected with Leishmania tropica MHOM/MA/1988/LEM1314 promastigotes assessed as redness at 200 mg/kg administered through oral gavage for 3 weeks starting at week 7 post infection measured during compound dosing or measured 1 week post last dose; format: organism-based, Mesocricetus auratus; conditions: in vivo, 168 h; how it was run: as §3
Syrian golden hamster [21] = test: Toxicity in Syrian hamster infected with Leishmania tropica MHOM/MA/1988/LEM1314 promastigotes assessed as change in body weight at 200 mg/kg administered through oral gavage for 3 weeks starting at week 7 post infection measured during compound dosing or measured 1 week post last dose; format: organism-based, Mesocricetus auratus; conditions: in vivo, 168 h; how it was run: as §4
Leishmania tropica [22] = test: as §1, with “liver” for “foodpad skin”; format: functional, tissue-based; how it was run: as §2
Leishmania tropica [23] = test: as §1, with “liver” for “foodpad skin”, “1 %” for “200 mg”, “tropically on footpad” for “through oral gavage”; format: functional, tissue-based; how it was run: as §2
Leishmania tropica [24] = test: as §1, with “liver” for “foodpad skin”, “2.5 %” for “200 mg”, “tropically on footpad” for “through oral gavage”; format: functional, tissue-based; how it was run: as §2
Leishmania tropica [25] = test: as §1, with “amastigote levels” for “parasite load”, “skin macerate” for “skin”, “Giemsa staining-based method” for “qPCR analysis relative to control”; format: functional

## CC(C)=CCC[C@](C)(O)[C@@H]1CC=C(C)CC1 [LEVOMENOL]
Leishmania tropica [1]
  Activity: 74%
Leishmania tropica [2]
  Activity: 49%
Leishmania tropica [3]
  Activity: 56%
Leishmania tropica [4]
  Activity: 83%
Leishmania tropica [5]
  Activity: 82%
Syrian golden hamster [6]
  Activity: 82.6 U/L
Syrian golden hamster [7]
  Activity: 81.9 U/L
Syrian golden hamster [8]
  Activity: 81.8 U/L
Syrian golden hamster [9]
  Activity: 0.19 mg/dL
Syrian golden hamster [10]
  Activity: 0.18 mg/dL
Syrian golden hamster [11]
  Activity: 14.7 U/L
Syrian golden hamster [12]
  Activity: 13.3 U/L
Syrian golden hamster [13]
  Activity: 33.9 mg/dL
Syrian golden hamster [14]
  Activity: 181.2 mg
Syrian golden hamster [15]
  Activity: 177.3 mg
Syrian golden hamster [16]
  Activity: 3.5 g
Syrian golden hamster [17]
  Activity: Non-Toxic
Syrian golden hamster [18]
  Activity: Non-Toxic
Syrian golden hamster [19]
  Activity: Non-Toxic
Syrian golden hamster [20]
  Activity: Non-Toxic
Syrian golden hamster [21]
  Activity: Non-Toxic
Leishmania tropica [22]
  Activity: Active
Leishmania tropica [23]
  Activity: Active
Leishmania tropica [24]
  Activity: Active
Leishmania tropica [25]
  Activity: Active
